According to ChEMBL document CHEMBL3407499, “Synthesis, QSAR and anticandidal evaluation of 1,2,3-triazoles derived from naturally bioactive scaffolds” (Eur J Med Chem, 2015):
In brackets after ≈: the same amount, converted by molar mass.

How the values were obtained:
Candida tropicalis [1] = test: Anticandidal activity against Candida tropicalis ATCC 750 incubated at 37 degC for 24 hrs by broth dilution method; assay type: functional, organism-based; conditions: ATCC 750, 24 h
Candida albicans [2] = test: microbe, parasite or virus in culture; assay type: functional, organism-based; conditions: ATCC 90028, 24 h
Nakaseomyces glabratus [3] = test: microbe, parasite or virus in culture; assay type: functional, organism-based; conditions: ATCC 90030, 24 h
Nakaseomyces glabratus [4] = test: microbe, parasite or virus in culture; assay type: functional; conditions: ATCC 90030, 48 h
Vero = test: Cytotoxicity against African green monkey Vero cells assessed as reduction in cell viability up to 10 ug/ml after 48 hrs by neutral red assay; assay type: cell-based; conditions: chlorocebus sabaeus
Candida albicans [5] = test: microbe, parasite or virus in culture; assay type: functional; conditions: ATCC 90028, 48 h
Candida tropicalis [6] = test: Fungicidal activity against Candida tropicalis ATCC 750 incubated at 37 degC for 48 hrs by broth dilution method; assay type: functional; conditions: ATCC 750, 48 h
[7] = Toxicity in human RBC assessed as induction of hemolysis at 500 ug/ml incubated for 1 hr by spectrophotometry; assay type: cell-based, Erythrocyte; conditions: red blood cells (RBC), read-out: Activity
Summary of the method: (§1)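 Human erythrocyte suspension in PBS, 100 µL added in triplicate to 100 µL compound dilution series in the same buffer, 1 h at 37 °C. Tubes centrifuged 10 min at 2000 rpm and 20 °C, and supernatant A450 measured. Percent hemolysis taken relative to buffer (0%) and 1% Triton X-100 (100%).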

[8] = Toxicity in human RBC assessed as induction of hemolysis at anticandidal IC50 level incubated for 1 hr by spectrophotometry; assay type: cell-based, Erythrocyte; conditions: red blood cells (RBC), read-out: Activity; summary of the method: as §1
Nakaseomyces glabratus [9] = test: Anticandidal activity against Candida glabrata ATCC 90030 incubated at 37 degC for 24 hrs in presence of 8-((1-Benzyl-1H-1,2,3-triazol-4-yl)methoxy)quinoline by broth micro dilution method; assay type: functional; conditions: ATCC 90030, 24 h
Candida tropicalis [10] = test: Anticandidal activity against Candida tropicalis ATCC 750 incubated at 37 degC for 24 hrs in presence of 8-((1-Benzyl-1H-1,2,3-triazol-4-yl)methoxy)quinoline by broth micro dilution method; assay type: functional; conditions: ATCC 750, 24 h

With `COc1ccccc1OCc1cn(Cc2ccccc2)nn1` the IC50 (Candida tropicalis [1]) was 165 µg/mL (≈ 559 µM), the IC50 (Candida albicans [2]) was 515 µg/mL (≈ 1740 µM) and the IC50 (Nakaseomyces glabratus [3]) was 370 µg/mL (≈ 1250 µM). The MFC (Nakaseomyces glabratus [4]) was over 1000 µg/mL and the Activity (Vero) was “Non-toxic”.

`COc1cc(C=O)ccc1OCc1cn(Cc2ccccc2)nn1` showed an MFC (Candida albicans [5]) of over 500 µg/mL, an MFC (Candida tropicalis [6]) of 500 µg/mL (≈ 1550 µM) and an IC50 (Candida tropicalis [1]) of 92.7 µg/mL (≈ 287 µM). It also gave a hemolysis at 1 h, 500 ug/ml [7] of 33.5%, an IC50 (Candida albicans [2]) of 44.7 µg/mL (≈ 138 µM) and a hemolysis at 1 h [8] of under 5%. For the same compound, the IC50 (Nakaseomyces glabratus [3]) was 216 µg/mL (≈ 667 µM), the MFC (Nakaseomyces glabratus [4]) was 500 µg/mL (≈ 1550 µM) and the Activity (Vero) was “Non-toxic”.

`C/C=C\c1ccc(O)c(OC)c1` [ISOEUGENOL] showed an MFC (Candida albicans [5]) of 1000 µg/mL (≈ 6090 µM), an MFC (Candida tropicalis [6]) of 1000 µg/mL (≈ 6090 µM) and an IC50 (Candida tropicalis [1]) of 128 µg/mL (≈ 778 µM). For the same compound, the IC50 (Candida albicans [2]) was 83 µg/mL (≈ 505 µM), the IC50 (Nakaseomyces glabratus [3]) was 71.6 µg/mL (≈ 436 µM) and the MFC (Nakaseomyces glabratus [4]) was 500 µg/mL (≈ 3040 µM).

For `Oc1cccc2cccnc12` [OXYQUINOLINE], the MFC (Candida albicans [5]) was 500 µg/mL (≈ 3440 µM), the MFC (Candida tropicalis [6]) was 500 µg/mL (≈ 3440 µM) and the IC50 (Candida tropicalis [1]) was 22.9 µg/mL (≈ 158 µM). It also gave an MIC (Candida tropicalis [1]) of 15.6 µg/mL (≈ 108 µM), a hemolysis at 1 h, 500 ug/ml [7] of 15% and an IC50 (Candida albicans [2]) of 18.5 µg/mL (≈ 127 µM). It also gave a hemolysis at 1 h [8] of under 5%, an IC50 (Nakaseomyces glabratus [3]) of 13.8 µg/mL (≈ 95.1 µM) and an MFC (Nakaseomyces glabratus [4]) of 500 µg/mL (≈ 3440 µM).

Compound `OC(Cn1cncn1)(Cn1cncn1)c1ccc(F)cc1F` [FLUCONAZOLE] has an IC50 (Candida tropicalis [1]) of 8.55 µg/mL (≈ 27.9 µM), an MIC (Candida tropicalis [1]) of 15.6 µg/mL (≈ 51 µM) and a hemolysis at 1 h, 500 ug/ml [7] of 68.6%. The IC50 (Candida albicans [2]) was 15.6 µg/mL (≈ 51 µM), the MIC (Nakaseomyces glabratus [9]) was 3.9 µg/mL and the MIC (Candida tropicalis [10]) was 3.9 µg/mL. For the same compound, the IC50 (Nakaseomyces glabratus [3]) was 7.81 µg/mL (≈ 25.5 µM) and the MIC (Nakaseomyces glabratus [3]) was 15.6 µg/mL (≈ 51 µM).

With `CC(C)c1ccc(CO)cc1` the MFC (Candida albicans [5]) was 1000 µg/mL (≈ 6660 µM), the MFC (Candida tropicalis [6]) was 1000 µg/mL (≈ 6660 µM) and the IC50 (Candida tropicalis [1]) was 44.8 µg/mL (≈ 298 µM). It also gave an IC50 (Candida albicans [2]) of 81.5 µg/mL (≈ 542 µM), an IC50 (Nakaseomyces glabratus [3]) of 7.09 µg/mL (≈ 47.2 µM) and an MFC (Nakaseomyces glabratus [4]) of 500 µg/mL (≈ 3330 µM).

`CC(C)c1ccc(OCc2cn(Cc3ccccc3)nn2)cc1` showed an MFC (Candida albicans [5]) of 1000 µg/mL (≈ 3250 µM), an MFC (Candida tropicalis [6]) of 1000 µg/mL (≈ 3250 µM) and an IC50 (Candida tropicalis [1]) of 493 µg/mL (≈ 1600 µM). The IC50 (Candida albicans [2]) was 550 µg/mL (≈ 1790 µM), the IC50 (Nakaseomyces glabratus [3]) was 1060 µg/mL (≈ 3460 µM) and the MFC (Nakaseomyces glabratus [4]) was 1000 µg/mL (≈ 3250 µM). The Activity (Vero) was “Non-toxic”.

`COc1cc(/C=C/C(=O)O)ccc1OCc1cn(Cc2ccccc2)nn1` showed an MFC (Candida albicans [5]) of over 1000 µg/mL, an MFC (Candida tropicalis [6]) of over 1000 µg/mL and an IC50 (Candida tropicalis [1]) of 105 µg/mL (≈ 288 µM). For the same compound, the IC50 (Candida albicans [2]) was 891 µg/mL (≈ 2440 µM), the IC50 (Nakaseomyces glabratus [3]) was 416 µg/mL (≈ 1140 µM) and the MFC (Nakaseomyces glabratus [4]) was over 1000 µg/mL. For the same compound, the Activity (Vero) was “Non-toxic”.

For `C=CCc1ccc(OCc2cn(Cc3ccccc3)nn2)c(OC)c1`, the MFC (Candida albicans [5]) was over 1000 µg/mL, the IC50 (Candida tropicalis [1]) was 734 µg/mL (≈ 2190 µM) and the IC50 (Candida albicans [2]) was 1090 µg/mL (≈ 3260 µM). For the same compound, the IC50 (Nakaseomyces glabratus [3]) was 847 µg/mL (≈ 2530 µM), the MFC (Nakaseomyces glabratus [4]) was over 1000 µg/mL and the Activity (Vero) was “Non-toxic”.
